Molecules are shown by their SMILES. pIC50: −log10 of the molar value. In brackets after ≈: the same amount, converted by molar mass. Some results are limits rather than exact numbers.

Assay [1] concerns Agrobacterium tumefaciens. As to the kind of experiment: Antibacterial activity against Agrobacterium tumefaciens ATCC 11158 by broth dilution colorimetric assay. Format: functional. Put shortly:
(§1)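 Modified broth dilution colorimetric assay in 96-well plates, run against a plant- and human-pathogen panel. Both MIC and median inhibitory concentration (IC50) were determined. Streptomycin sulfate served as the positive control.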
A general note: Broth dilution looks for growth in wells or tubes with falling amounts of substance.

The next assay deals with Bacillus subtilis. In words: Antibacterial activity against Bacillus subtilis ATCC 11562 by broth dilution colorimetric assay. It is filed as functional. In outline: as §1
The subject of assay [2] is Pseudomonas amygdali pv. lachrymans. In words: Antibacterial activity against Pseudomonas lachrymans ATCC 11921 by broth dilution colorimetric assay. It is filed as functional. In outline:
as §1

The nature of assay [3]: Antibacterial activity against Ralstonia solanacearum ATCC 11696 by broth dilution colorimetric assay. Format: functional, Ralstonia solanacearum K60-1. In outline: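 Modified broth dilution colorimetric assay in 96-well plates, reporting both minimum inhibitory concentration (MIC) and median inhibitory concentration (IC50). Streptomycin sulfate served as positive control.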

The subject of assay [4] is Staphylococcus haemolyticus. As to the kind of experiment: Antibacterial activity against Staphylococcus haemolyticus ATCC 29970 by broth dilution colorimetric assay. Format: functional. Put shortly: as §1
Assay [5] concerns Xanthomonas euvesicatoria. As to the kind of experiment: Antibacterial activity against Xanthomonas vesicatoria ATCC 11633 by broth dilution colorimetric assay. It is filed as functional. Put shortly: as §1
The next assay deals with Pyricularia oryzae. As to the kind of experiment: Antifungal activity against Magnaporthe oryzae assessed as inhibition of spore germination after 8 hrs by microscopic analysis. Format: functional. In outline:
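Spores taken from 7-day-old M. oryzae cultures (2 × 10^6 spores per mL). Compound in 10% aqueous ethanol was mixed 1:1 with the spore suspension on a concave slide and kept in a dark moist chamber at 25 °C for 8 h. Germination was counted by microscope. Inhibition % = [(Gc − Gt)/Gc] × 100 against 10% ethanol control, with triplicates. IC50 was obtained by linear regression; carbendazim served as positive control.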

Assay [6] in a line: Cytotoxicity against human HCT116 cells by MTT assay. It is filed as functional, cell-based. To be noted: HCT-116. Put shortly: (§2)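 Microculture tetrazolium (MTT) assay on a panel of human carcinoma cell lines: colon HCT-116, hepatocellular HepG2, gastric BGC-823, NSCLC NCI-H1650, ovarian A2780, melanoma A375, lung adenocarcinoma A549, breast MCF-7 and pancreatic Capan2. IC50 values are reported in μM.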
(In general: Tetrazolium assays rely on reduction of a dye to a coloured formazan, in cell work by metabolically active cells.)

Assay [7] in a line: Cytotoxicity against human HepG2 cells by MTT assay. It is filed as functional, cell-based. Put shortly: as §2
The nature of assay [8]: Cytotoxicity against human BGC823 cells by MTT assay. It is filed as functional, cell-based. To be noted: BGC-823. In outline: as §2
Assay [9] is described as follows: Cytotoxicity against human NCI-H1650 cells by MTT assay. It is filed as functional, cell-based. Put shortly:
as §2

Assay [10] in a line: Cytotoxicity against human A2780 cells by MTT assay. It is filed as functional, cell-based. Put shortly:
as §2

Assay [11] is described as follows: Cytotoxicity against human A375 cells by MTT assay. Format: functional, cell-based. The conditions noted are these: A-375. In outline:
as §2

Assay [12] is described as follows: Cytotoxicity against human A549 cells by MTT assay. Format: functional, cell-based. Put shortly: as §2
Assay [13] is described as follows: Cytotoxicity against human MCF7 cells by MTT assay. It is filed as functional, cell-based. In outline:
as §2

A short description of assay [14]: Cytotoxicity against human Capan2 cells by MTT assay. The conditions noted are these: Capan-2. It is filed as functional, cell-based. Put shortly: as §2

In general, MIC refers to the lowest concentration that inhibits growth of the organism. A low value points to a more susceptible organism. One may read the IC50 as the midpoint of a concentration-inhibition curve. A word on the pIC50: it is the IC50 on a negative log10 scale, so that one unit is a factor of ten. Read a high pIC50 as a low IC50. In the case of `COc1cc(O)c2c(=O)oc3c(O)c(OC)cc(C)c3c2c1`, the MIC (in assay [1]; against Bacillus subtilis; in assay [2]; in assay [3]; in [4]; in assay [5]) was > 200 µg/mL throughout. The IC50 with Pyricularia oryzae was > 200 µg/mL. The pIC50 in assay [6], in assay [7], in assay [8], in assay [9] and in assay [10] was < 5.00 in each case.

For `COc1cc(O)c2c(=O)oc3c(c2c1)[C@@](C)(O)C[C@@H](OC)[C@@]31C[C@@H](O)C(=O)O1`, the IC50 in [1] is 56.7 µg/mL (≈ 145 µM); in the assay on Bacillus subtilis it was 45.5 µg/mL (≈ 116 µM); in [2], 44.7 µg/mL (≈ 114 µM); in the assay on Pyricularia oryzae, > 200 µg/mL. The MIC is 100 µg/mL (≈ 255 µM) in assay [1]; 75 µg/mL (≈ 191 µM) in the assay on Bacillus subtilis; 100 µg/mL (≈ 255 µM) in [2]; > 200 µg/mL in [3]; > 200 µg/mL in assay [4]; > 200 µg/mL in [5]. In addition, the pIC50 in assay [6], in assay [11], in assay [12], in assay [13] and in assay [14] was < 4.30 each time.

For `COc1cc(O)c2c(=O)oc3c(O)c(OC)c(Cl)c(C)c3c2c1`, the IC50 in assay [1] turned out to be 15 µg/mL (≈ 44.5 µM); with Bacillus subtilis, 22.4 µg/mL (≈ 66.5 µM); in assay [2], 16.4 µg/mL (≈ 48.7 µM); in [3], 24.2 µg/mL (≈ 71.9 µM); in assay [4], 26.7 µg/mL (≈ 79.3 µM); in assay [5] it was 15.9 µg/mL (≈ 47.2 µM). Further, the IC50 in the assay on Pyricularia oryzae was > 200 µg/mL. Moreover, the MIC (in [1]; in the assay with Bacillus subtilis; in assay [2]; in assay [3]; in assay [4]; in assay [5]) was 50 µg/mL (≈ 148 µM) in each case. Also, the pIC50 in assay [6], in assay [7], in [8], in assay [9] and in assay [10] was < 5.00 in each case.

Consider `CN[C@@H]1[C@H](O[C@H]2[C@H](O[C@H]3[C@H](O)[C@@H](O)[C@H](N=C(N)N)[C@@H](O)[C@@H]3N=C(N)N)O[C@@H](C)[C@]2(O)C=O)O[C@@H](CO)[C@H](O)[C@H]1O.CN[C@@H]1[C@H](O[C@H]2[C@H](O[C@H]3[C@H](O)[C@@H](O)[C@H](N=C(N)N)[C@@H](O)[C@@H]3N=C(N)N)O[C@@H](C)[C@]2(O)C=O)O[C@@H](CO)[C@H](O)[C@H]1O.O=S(=O)(O)O.O=S(=O)(O)O.O=S(=O)(O)O` [STREPTOMYCIN SULFATE], for which the IC50 turned out to be 1.4 µg/mL in assay [1]; 1.4 µg/mL in the assay with Bacillus subtilis; 2.3 µg/mL in [2]; 1.2 µg/mL in [3]; 1.4 µg/mL in assay [4]; 2.6 µg/mL in assay [5]. For the same molecule, the MIC in assay [1] was 5 µg/mL; in the assay on Bacillus subtilis, 5 µg/mL; in [2], 7.5 µg/mL; in [3] it was 5 µg/mL; in assay [4], 5 µg/mL; in assay [5], 10 µg/mL.

Take `COC(=O)Nc1nc2ccccc2[nH]1` [CARBENDAZIM]: the IC50 in the assay with Pyricularia oryzae stood at 6.9 µg/mL (≈ 36.1 µM).

For `COc1cc(O)c2c(=O)oc3c(c2c1)[C@@](C)(O)C(Cl)=C(O)C3=O`, the IC50 in assay [1] stood at 47.3 µg/mL (≈ 140 µM); in the assay with Bacillus subtilis, 44.6 µg/mL (≈ 132 µM); in assay [2], 4.3 µg/mL (≈ 12.7 µM); in assay [3] it was 36.5 µg/mL (≈ 108 µM); in [4], 7 µg/mL (≈ 20.7 µM); in [5], 52.5 µg/mL (≈ 155 µM). Besides, the MIC in assay [1] stood at 100 µg/mL (≈ 295 µM); against Bacillus subtilis, 100 µg/mL (≈ 295 µM); in assay [2], 25 µg/mL (≈ 73.8 µM); in assay [3] it was 50 µg/mL (≈ 148 µM); in assay [4] it was 25 µg/mL (≈ 73.8 µM); in assay [5] it was 100 µg/mL (≈ 295 µM). For the same molecule, the pIC50 in assay [6] was 4.43; in assay [11], < 4.30; in assay [12], 4.59; in assay [13] it was < 4.30; in [14] it was < 4.30.

Take `COc1cc(O)c2c(=O)oc3c(c2c1)[C@@](C)(O)C[C@H](OC)[C@@]31C[C@@H](O)C(=O)O1`: the MIC (in assay [1]; against Bacillus subtilis; in assay [2]; in [3]; in assay [4]; in [5]) was > 200 µg/mL in each case.

As to `COC1=C(N)[C@](C)(O)c2c(oc(=O)c3c(O)cc(OC)cc23)C1=O`, the MIC (in assay [1]; against Bacillus subtilis; in [2]; in assay [3]; in assay [4]; in assay [5]) was > 200 µg/mL in each case.

Take `CC(=O)O[C@H]1C(=O)[C@@]2(C)[C@H]([C@H](OC(=O)c3ccccc3)[C@]3(O)C[C@H](OC(=O)[C@H](O)[C@@H](NC(=O)c4ccccc4)c4ccccc4)C(C)=C1C3(C)C)[C@]1(OC(C)=O)CO[C@@H]1C[C@@H]2O` [PACLITAXEL]: the pIC50 in assay [6] was 8.40 to 9.05; in assay [7], 7.92; in [8], 8.48; in assay [9], 7.17; in [10] it was 7.42; in assay [11], 7.66. For the same molecule, the pIC50 in assay [12] is 7.64; in [13], 9.22; in assay [14], 7.77.

On to `Cc1cc(O)cc2oc(=O)c3c(O)cc(O)cc3c12` [ALTERNARIOL], for which the IC50 in assay [1] stood at 11.4 µg/mL (≈ 44.1 µM); in the assay with Bacillus subtilis it was 7 µg/mL (≈ 27.1 µM); in assay [2], 3.5 µg/mL (≈ 13.6 µM); in assay [3], 5.5 µg/mL (≈ 21.3 µM); in [4], 7.9 µg/mL (≈ 30.6 µM); in assay [5], 4.9 µg/mL (≈ 19 µM). Also, the IC50 with Pyricularia oryzae is > 200 µg/mL. Also, the MIC amounted to 50 µg/mL (≈ 194 µM) in [1]; 50 µg/mL (≈ 194 µM) against Bacillus subtilis; 25 µg/mL (≈ 96.8 µM) in [2]; 25 µg/mL (≈ 96.8 µM) in assay [3]; 50 µg/mL (≈ 194 µM) in assay [4]; 25 µg/mL (≈ 96.8 µM) in assay [5]. For the same molecule, the pIC50 in assay [6], in assay [7], in assay [8], in assay [9] and in assay [10] was < 5.00 throughout.

As to `Cc1c(Cl)c(O)cc2oc(=O)c3c(O)cc(O)cc3c12`, the IC50 came to 16.3 µg/mL (≈ 55.7 µM) in assay [1]; 18.6 µg/mL (≈ 63.6 µM) in the assay with Bacillus subtilis; 12.4 µg/mL (≈ 42.4 µM) in assay [3]; 22.7 µg/mL (≈ 77.6 µM) in assay [5]; 9.9 µg/mL (≈ 33.8 µM) in the assay with Pyricularia oryzae. In addition, the MIC in assay [1] was 50 µg/mL (≈ 171 µM); with Bacillus subtilis, 50 µg/mL (≈ 171 µM); in assay [2], > 200 µg/mL; in assay [3] it was 50 µg/mL (≈ 171 µM); in [4], > 200 µg/mL; in assay [5], 75 µg/mL (≈ 256 µM). The pIC50 in assay [6], in [7], in assay [8], in assay [9] and in assay [10] was < 5.00 throughout.

On to `COC1=C[C@](C)(O)c2c(oc(=O)c3c(O)cc(OC)cc23)C1=O`, for which the MIC (in assay [1]; in the assay with Bacillus subtilis; in [2]; in [3]; in [4]; in assay [5]) was > 200 µg/mL in each case. The IC50 in the assay on Pyricularia oryzae worked out at 82.1 µg/mL (≈ 258 µM). Moreover, the pIC50 in [6], in assay [11], in assay [12], in [13] and in [14] was < 4.30 throughout.
